ChEMBL document CHEMBL1137257, “Synthesis and evaluation of thiazepines as interleukin-1beta converting enzyme (ICE) inhibitors” (Bioorg Med Chem Lett, 2006)

Assays:
Homo sapiens = organism: Homo sapiens; assay: Selectivity for ICE over Caspase 8
Caspase-3 = biological target: T1, Caspase-3 (Homo sapiens, UniProt P42574); assay: Inhibition of Caspase 3
T1 sequence (P42574 whole entry): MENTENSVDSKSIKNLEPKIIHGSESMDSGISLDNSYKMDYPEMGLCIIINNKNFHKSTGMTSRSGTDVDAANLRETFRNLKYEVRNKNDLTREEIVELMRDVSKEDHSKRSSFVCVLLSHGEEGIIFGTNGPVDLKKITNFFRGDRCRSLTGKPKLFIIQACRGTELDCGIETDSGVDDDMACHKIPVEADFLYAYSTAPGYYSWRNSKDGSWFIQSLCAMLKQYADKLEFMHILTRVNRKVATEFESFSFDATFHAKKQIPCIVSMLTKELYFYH
Summary of the method: (§1)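 Isolated enzymes (ICE, caspase-3, caspase-8) were assayed with fluorogenic substrates following the supplier's kit protocol. Cleavage was followed for 30 min at 37 °C by fluorescence (excitation 390 nm, emission 460 nm). IC50 was calculated as [I]/((Vo/Vi) − 1) from the initial velocities with (Vi) and without (Vo) inhibitor.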

Caspase-8 = Caspase-8 (Homo sapiens, UniProt Q14790); assay: Inhibition of Caspase 8; summary of the method: as §1
Caspase-8, sequence (Q14790 217-374 limits assumed): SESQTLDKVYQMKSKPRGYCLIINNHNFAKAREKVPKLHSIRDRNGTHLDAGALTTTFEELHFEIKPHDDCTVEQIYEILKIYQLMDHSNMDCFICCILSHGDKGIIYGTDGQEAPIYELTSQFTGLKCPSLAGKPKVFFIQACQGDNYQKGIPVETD
Caspase-8, sequence (Q14790 385-479 limits assumed): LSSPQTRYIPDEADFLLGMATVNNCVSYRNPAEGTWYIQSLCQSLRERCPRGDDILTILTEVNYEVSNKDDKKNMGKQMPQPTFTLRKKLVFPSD

Caspase-1 = biological target: T2, Caspase-1 (Homo sapiens, UniProt P29466); assay: Inhibition of ICE; summary of the method: as §1
T2 sequence (P29466 whole entry): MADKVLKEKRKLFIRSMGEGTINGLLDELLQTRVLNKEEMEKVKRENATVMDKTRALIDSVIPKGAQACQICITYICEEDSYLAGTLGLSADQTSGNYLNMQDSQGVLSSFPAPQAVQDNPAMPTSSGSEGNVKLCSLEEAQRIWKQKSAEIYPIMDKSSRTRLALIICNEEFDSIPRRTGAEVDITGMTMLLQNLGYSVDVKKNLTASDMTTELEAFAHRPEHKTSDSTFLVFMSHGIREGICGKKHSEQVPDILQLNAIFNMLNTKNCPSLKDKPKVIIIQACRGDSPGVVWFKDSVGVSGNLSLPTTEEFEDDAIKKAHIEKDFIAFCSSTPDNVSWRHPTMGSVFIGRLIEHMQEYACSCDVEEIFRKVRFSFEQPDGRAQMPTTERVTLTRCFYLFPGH

THP-1 = assay: Inhibition of LPS-induced ILbeta1 release in human THP1 cells; format: functional, cell-based
Summary of the method: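 Human monocytic THP-1 cells (2 × 10⁶/ml, RPMI 1640) were preincubated 15 min with or without compound added as DMSO solutions, with test concentrations starting at 1 nM. Cells were then stimulated with LPS for 4 h and centrifuged. Inhibition of IL-1β production was measured.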

| Compound | Selectivity ratio (Homo sapiens) | IC50 (Caspase-3) [µM] | IC50 (Caspase-8) [µM] | IC50 (Caspase-1) [µM] | IC50 (THP-1) [µM] |
| --- | --- | --- | --- | --- | --- |
| O=C(CN1CCSC[C@H](NC(=O)c2nccc3ccccc23)C1=O)N[C@H]1CC(=O)OC1O (some centres undefined) | > 100 | > 10 | 7 | 0.07 | 0.73 |
| O=C(CN1CCS(=O)(=O)C[C@H](NC(=O)c2cccc(C(F)(F)F)c2)C1=O)N[C@H]1CC(=O)OC1O (some centres undefined) | > 100 |  |  |  | 3.4 |
| O=C(CN1CCSC[C@H](NC(=O)c2ccc3ccccc3c2)C1=O)N[C@H]1CC(=O)OC1O (some centres undefined) | > 100 | > 10 | 9.4 | 0.03 | 0.48 |
| CCO[C@@H]1OC(=O)C[C@@H]1NC(=O)[C@@H]1CCCN2C(=O)CC[C@H](NC(=O)c3nccc4ccccc34)C(=O)N12 [PRALNACASAN] |  | 1.3 |  |  | 0.19 |
| O=C(CN1CCSC[C@H](NC(=O)c2cccc(C(F)(F)F)c2)C1=O)N[C@H]1CC(=O)OC1O (some centres undefined) | > 100 | > 10 | > 10 | 0.15 | 1 |

Further compounds by falling IC50 (THP-1), results first:

| Selectivity ratio (Homo sapiens) | IC50 (Caspase-3) [µM] | IC50 (Caspase-8) [µM] | IC50 (Caspase-1) [µM] | IC50 (THP-1) [µM] | Compound |
| --- | --- | --- | --- | --- | --- |
| > 100 | > 10 | > 10 | 2.3 | 3.2 | O=C(CN1CCS(=O)(=O)C[C@H](NC(=O)c2ccccc2)C1=O)N[C@H]1CC(=O)OC1O (some centres undefined) |
| > 100 | > 10 | 5.2 | 0.35 | 1.7 | O=C(CN1CCSC[C@H](NC(=O)c2ccccc2)C1=O)N[C@H]1CC(=O)OC1O (some centres undefined) |
| > 100 | > 10 | 8.5 | 0.32 | 1.7 | O=C(CN1CCS(=O)(=O)C[C@H](NC(=O)c2cc3ccccc3s2)C1=O)N[C@H]1CC(=O)OC1O (some centres undefined) |
| > 100 | > 10 | 5 | 0.13 | 1.4 | O=C(CN1CCS(=O)(=O)C[C@H](NC(=O)c2nccc3ccccc23)C1=O)N[C@H]1CC(=O)OC1O (some centres undefined) |
| > 100 | > 10 | > 10 | 0.15 | 1.1 | O=C(CN1CCS(=O)(=O)C[C@H](NC(=O)c2ccc3ccccc3c2)C1=O)N[C@H]1CC(=O)OC1O (some centres undefined) |
| > 100 | > 10 | 9.5 | 0.08 | 0.64 | O=C(CN1CCSC[C@H](NC(=O)c2cc3ccccc3s2)C1=O)N[C@H]1CC(=O)OC1O (some centres undefined) |
